Reference: ChEMBL document CHEMBL1121637, “Tumor inhibitory triazenes. 2. Variation of antitumor activity within an homologous series” (J Med Chem, 1980)

How the values were obtained:
Mus musculus [1] = experiment: Percent increase in life span of TLX/5 lymphoma bearing mice at dose of 50 mg/kg; type: functional
Procedure, shortened: (§1)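 Female CBA/LAC mice with subcutaneously transplanted TLX/5 lymphoma. Drug given i.p. in saline (about pH 7.5) once daily for 5 consecutive days, starting 3 days after transplant. Doses ran 12.5–400 mg/kg, with lower doses made by serial dilution. Five mice per dose; survival time compared with 10 untreated controls. ILS ≥20% counted significant. Minimum dose for 50% ILS expressed in mol/kg.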

Mus musculus [2] = experiment: Percent increase in life span of TLX/5 lymphoma bearing mice at dose of 12.5 mg/kg; type: functional; procedure, shortened: as §1
Mus musculus [3] = species on record: Mus musculus; experiment: Minimum dose that causes 50% increase in life span in TLX/5 lymphoma bearing animal; type: functional; procedure, shortened: as §1
[4] = Partition coefficient was determined in octanol-saturated sorenson's pH 7.4 phosphate buffer and buffer-saturated octanol.; type: physicochemical; conditions: octanol/Sorensen's phosphate buffer
Procedure, shortened: (§2)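 Compound shaken 1 h at room temperature in 0.1 M Sorenson's phosphate buffer pre-saturated with octanol, filtered. A known volume was then shaken 1 h with a known volume of buffer-saturated octanol. Aqueous phase and initial filtrate diluted in ethanol, filtered, absorbance read at λmax. P = (aqueous vol × absorbance drop)/(final aqueous absorbance × octanol vol). Mean of at least two determinations.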

Mus musculus [5] = experiment: Percent increase in life span of TLX/5 lymphoma bearing mice at dose of 400 mg/kg; type: functional; procedure, shortened: as §1
Mus musculus [6] = experiment: Percent increase in life span of TLX/5 lymphoma bearing mice at dose of 25 mg/kg; type: functional
Mus musculus [7] = experiment: Percent increase in life span of TLX/5 lymphoma bearing mice at dose of 200 mg/kg; type: functional; procedure, shortened: as §1
[8] = Solubility in sorensen's phosphate buffer at pH 7.4 and 25 degrees Centigrade.
Mus musculus [9] = experiment: Percent increase in life span of TLX/5 lymphoma bearing mice at dose of 100 mg/kg; type: functional; procedure, shortened: as §1
Mus musculus [10] = experiment: Percent increase in life span of TLX/5 lymphoma bearing mice at dose of 25 mg/kg when 10 % acetone/Oil is given as vehicle; type: functional
Mus musculus [11] = experiment: Percent increase in life span of TLX/5 lymphoma bearing mice at dose of 200 mg/kg when 10 % acetone/Oil is given as vehicle; type: functional
Mus musculus [12] = experiment: Percent increase in life span of TLX/5 lymphoma bearing mice at dose of 12.5 mg/kg when 10 % acetone/Oil is given as vehicle; type: functional
Mus musculus [13] = experiment: Percent increase in life span of TLX/5 lymphoma bearing mice at dose of 100 mg/kg when 10 % acetone/Oil is given as vehicle; type: functional
Mus musculus [14] = experiment: Percent increase in life span of TLX/5 lymphoma bearing mice at dose of 400 mg/kg when 10 % acetone/Oil is given as vehicle; type: functional
Mus musculus [15] = experiment: Percent increase in life span of TLX/5 lymphoma bearing mice at dose of 50 mg/kg when 10 % acetone/Oil is given as vehicle; type: functional
Mus musculus [16] = experiment: Percent increase in life span of TLX/5 lymphoma bearing mice at dose of 100 mg/kg 200 mg/kg; type: functional; procedure, shortened: as §1
Mus musculus [17] = species on record: Mus musculus; experiment: Minimum dose that causes 50% increase in life span in TLX/5 lymphoma bearing mice; type: functional; procedure, shortened: as §1
[18] = Partition coefficient between octanol-saturated sorenson's pH 7.4 phosphate buffer and buffer-saturated octanol.; type: physicochemical; conditions: octanol/Sorensen's phosphate buffer; procedure, shortened: as §2

SMILES	ILS at 50 mg/kg (Mus musculus [1])	ILS at 12.5 mg/kg (Mus musculus [2])	Dose (Mus musculus [3])	logD [4]	ILS at 400 mg/kg (Mus musculus [5])	ILS at 25 mg/kg (Mus musculus [6])	ILS at 200 mg/kg (Mus musculus [7])	Solubility [8]	ILS at 100 mg/kg (Mus musculus [9])	ILS at 25 mg/kg (Mus musculus [10])	ILS at 200 mg/kg (Mus musculus [11])	ILS at 12.5 mg/kg (Mus musculus [12])	ILS at 100 mg/kg (Mus musculus [13])	ILS at 400 mg/kg (Mus musculus [14])	ILS at 50 mg/kg (Mus musculus [15])	ILS at 200 mg/kg (Mus musculus [16])	Dose (Mus musculus [17])	logD [18]
CCC(C)CN(C)/N=N/c1ccc(C(=O)O)cc1 (centres undefined)	52%	7%	0.0002 mol/kg	1.33	57%	11%	60%	0.0162 M l-1	62%	–	–	–	–	–	–	–	–	–
CCCCCCCCCCCCN(C)/N=N/c1ccc(C(=O)O)cc1	–	–	–	–	–	–	–	4.13e-6 M l-1	–	–	–	–	–	–	–	–	–	–
CN(Cc1ccccc1)/N=N/c1ccc(C(=O)O)cc1	7%	6%	–	–	-61%	6%	-59%	–	49%	–	–	–	–	–	–	–	–	–
CCCCN(C)/N=N/c1ccc(C(=O)O)cc1	86%	69%	5.3e-05 mol/kg	0.97	-31%	82%	20%	0.0155 M l-1	47%	–	–	–	–	–	–	–	–	–
CN(C)/N=N/c1ccc(C(=O)O)cc1	83%	40%	6.2e-05 mol/kg	-0.44	-34%	72%	0%	–	34%	51%	-4%	19%	49%	-36%	70%	–	–	–
C#CCN(C)/N=N/c1ccc(C(=O)O)cc1	76%	0%	0.00015 mol/kg	0	-18%	36%	40%	–	70%	–	–	–	–	–	–	–	–	–
C=CCN(C)/N=N/c1ccc(C(=O)O)cc1	96%	1%	0.00017 mol/kg	0.32	-25%	11%	56%	–	76%	–	–	–	–	–	–	–	–	–
CCCCCCN(C)/N=N/c1ccc(C(=O)O)cc1	18%	0%	3e-05 mol/kg	1.95	-53%	0%	-8%	0.00298 M l-1	73%	–	–	–	–	–	–	–	–	–
CCCCCCCCN(C)/N=N/c1ccc(C(=O)O)cc1	–	–	–	2.77	–	–	–	0.000171 M l-1	–	–	–	–	–	–	–	–	–	–
CCCCCCCN(C)/N=N/c1ccc(C(=O)O)cc1	5%	3%	–	2.58	-48%	1%	-19%	0.00041 M l-1	9%	–	–	–	–	–	–	–	–	–
CCN(C)/N=N/c1ccc(C(=O)O)cc1	79%	44%	–	–	-21%	79%	–	–	67%	–	–	–	–	–	–	27%	7e-05 mol/kg	0.04
CCCCCN(C)/N=N/c1ccc(C(=O)O)cc1	75%	10%	7.1e-05 mol/kg	1.49	-61%	108%	-61%	0.00428 M l-1	61%	–	–	–	–	–	–	–	–	–
CCCN(C)/N=N/c1ccc(C(=O)O)cc1	69%	13%	9.4e-05 mol/kg	0.46	-3%	69%	57%	0.0368 M l-1	69%	–	–	–	–	–	–	–	–	–
CC(C)N(C)/N=N/c1ccc(C(=O)O)cc1	64%	37%	7e-05 mol/kg	0.34	35%	90%	45%	–	60%	–	–	–	–	–	–	–	–	–
CN(C)/N=N/c1[nH]cnc1C(N)=O [DACARBAZINE]	59%	55%	–	–	-11%	55%	61%	–	55%	–	–	–	–	–	–	–	–	–
